Our source for the IC50 and Activity values is ChEMBL document CHEMBL1144522, “Novel C2-C3' N-peptide linked macrocyclic taxoids. Part 2: synthesis and biological activities of docetaxel analogues with a peptide side chain at C2 and their macrocyclic derivatives” (Bioorg Med Chem, 2007).

Structures are written as SMILES. Activity calls are given as the source filed them. The rule behind the calls is not given here. *1 amine or outer side, *2 acyl side, *3 side chain or, on linkers, in order; H or OH if unused. Where a SMILES comes first, the peptide text is derived from it. Bridges are numbered along the chain shown (N, C = ends). [ ]: non-standard residue; d: D form. The star is where a group is joined. ξ: configuration not given here. X1 = CC(=O)O[C@@]12COC1C[C@H](O)[C@@]1(C)C(=O)[C@H](O)C3=C(C)[C@@H](OC(=O)[C@H](O)[C@@H](NC(=O)[*:1])c4ccccc4)C[C@@](O)([C@@H](O[*:2])C21)C3(C)C; ξD = NC(CC(=O)O)C(=O)O; OtBu = CC(C)(C)O*

One data set concerns the target Tubulin. Description: (§1) Tubulin interaction assessed as inhibition of cold-induced microtubule disassembly. Type of data set: protein-complex assay, Homo sapiens. In short, it runs like this: (§2)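 Microtubular protein was purified from mammalian brain. The assay followed the rate of microtubule disassembly. IC50 is the concentration that inhibits that rate by 50%. Run by an established literature protocol.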

The subject of the next data set is KB. Description: Cytotoxicity against human KB cells after 72 hrs. The settings on record: for IC50: Homo sapiens, KB; for Activity: human, kb. Type of data set: cell-based. The method, boiled down:
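Cell proliferation measured after 72 h incubation with compound. IC50 is the drug concentration that inhibits proliferation by 50%. Run by an established literature protocol.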

A further data set has as its target Tubulin (Homo sapiens) (UniProt P68371+Q9H4B7+P0DPH7+P68366+Q13509+Q71U36+P04350+Q3ZCM7+P07437+P68363+Q9BQE3+Q6PEY2+Q13885+Q9BVA1+Q9BUF5). The data set is described as §1. Type of data set: protein-complex assay. The method, boiled down: as §2

One may read the IC50 as the point on the concentration scale where inhibition reaches its midpoint. For `CC(=O)O[C@@]12COC1C[C@H](O)[C@@]1(C)C(=O)[C@H](O)C3=C(C)[C@@H](OC(=O)C(O)C(NC(=O)N[C@H](C(=O)N4CCC[C@H]4C(=O)NCC(=O)O)C(C)C)c4ccccc4)C[C@@](O)([C@@H](OCc4ccccc4)C21)C3(C)C` (some centres undefined), the IC50 is 600 nM on Tubulin and greater than 10000 nM in the data set on KB.

On to `CC(=O)O[C@@]12COC1C[C@H](O)[C@@]1(C)C(=O)[C@H](O)C3=C(C)[C@@H](OC(=O)[C@H](O)[C@@H](NC(=O)N[C@H](C(=O)OCc4ccccc4)C(C)C)c4ccccc4)C[C@@](O)([C@@H](OCc4ccccc4)C21)C3(C)C` (some centres undefined), for which the IC50 at Tubulin was 800 nM; in the data set with KB it was 4 nM.

On to `CC(=O)O[C@@]12COC1C[C@H](O)[C@@]1(C)C(=O)[C@H](O)C3=C(C)[C@@H](OC(=O)[C@H](O)[C@@H](NC(=O)NCC(=O)N[C@@H](CO)C(=O)N[C@@H](Cc4ccc(O)cc4)C(=O)O)c4ccccc4)C[C@@](O)([C@@H](OCc4ccccc4)C21)C3(C)C` (some centres undefined), for which the concentration for half-maximal inhibition (IC50) on Tubulin was 1000 nM; with KB, 1050 nM.

Take `CC(=O)O[C@@]12COC1C[C@H](O)[C@@]1(C)C(=O)[C@H](O)C3=C(C)[C@@H]4C[C@@](O)([C@@H](OC(=O)c5cccc(c5)NC(=O)CNC(=O)CNC(=O)[C@@H]5CCCN5C(=O)[C@H](C(C)C)NC(=O)N[C@@H](c5ccccc5)[C@@H](O)C(=O)O4)C21)C3(C)C` (some centres undefined): in the data set on KB, the Activity entry was “Non-toxic”.

As to `COC(=O)[C@@H](CCSC)NC(=O)[C@H](Cc1ccccc1)NC(=O)[C@@H](NC(=O)N[C@@H](c1ccccc1)[C@@H](O)C(=O)O[C@H]1C[C@@]2(O)[C@@H](OCc3ccccc3)C3[C@]4(OC(C)=O)COC4C[C@H](O)[C@@]3(C)C(=O)[C@H](O)C(=C1C)C2(C)C)C(C)C` (some centres undefined), on Tubulin, the IC50 is 2600 nM.

Consider `CC(=O)O[C@@]12COC1C[C@H](O)[C@@]1(C)C(=O)[C@H](O)C3=C(C)[C@@H](OC(=O)C(O)[C@@H](NC(=O)N[C@H](C(=O)N4CCC[C@H]4C(=O)NCC(=O)NCC(=O)O)C(C)C)c4ccccc4)C[C@@](O)([C@@H](OC(=O)c4cccc(N)c4)C21)C3(C)C` (some centres undefined), for which the IC50 was 1000 nM at Tubulin and greater than 10000 nM with KB.

As for `CC(=O)O[C@@]12COC1C[C@H](O)[C@@]1(C)C(=O)[C@H](O)C3=C(C)[C@@H]4C[C@@](O)([C@@H](OC(=O)CNC(=O)C(CC(=O)OC(C)(C)C)NC(=O)CNC(=O)CNC(=O)[C@@H]5CCCN5C(=O)[C@H](C(C)C)NC(=O)N[C@@H](c5ccccc5)[C@@H](O)C(=O)O4)C21)C3(C)C` (some centres undefined) (VPGG[ξD](OtBu)G; linker N-C via X1), the Activity result in the data set with KB was “Non-toxic”.

As for `CC(=O)O[C@@]12COC1C[C@H](O)[C@@]1(C)C(=O)[C@H](O)C3=C(C)[C@@H](OC(=O)[C@H](O)[C@@H](NC(=O)OC(C)(C)C)c4ccccc4)C[C@@](O)([C@@H](OC(=O)[C@@H](NC(=O)[C@@H]4CCCN4C(=O)CNC(=O)CN)C(C)C)C21)C3(C)C` (some centres undefined), the outcome on Tubulin (Homo sapiens) was inactive. The Activity result in the data set on KB is given as “Not Active”.

Consider `CC(=O)O[C@@]12COC1C[C@H](O)[C@@]1(C)C(=O)[C@H](O)C3=C(C)[C@@H](OC(=O)[C@H](O)[C@@H](NC(=O)OC(C)(C)C)c4ccccc4)C[C@@](O)([C@@H](OC(=O)CNC(=O)Oc4ccccc4)C21)C3(C)C` (some centres undefined), for which, on Tubulin (Homo sapiens), the result was inactive. Also, 90 nM corresponded to half-maximal inhibition with KB (IC50).

As to `COC(=O)[C@H](CCSC)NC(=O)[C@H](Cc1ccccc1)NC(=O)[C@@H](NC(=O)N[C@@H](c1ccccc1)[C@@H](O)C(=O)O[C@H]1C[C@@]2(O)[C@@H](OCc3ccccc3)C3[C@]4(OC(C)=O)COC4C[C@H](O)[C@@]3(C)C(=O)[C@H](O)C(=C1C)C2(C)C)C(C)C` (some centres undefined), the IC50 in the data set on KB worked out at 1100 nM.

Take `CC(=O)O[C@@]12COC1C[C@H](O)[C@@]1(C)C(=O)[C@H](O)C3=C(C)[C@@H](OC(=O)[C@H](O)[C@@H](NC(=O)OC(C)(C)C)c4ccccc4)C[C@@](O)([C@@H](OC(=O)CN)C21)C3(C)C` (some centres undefined): the figures for the IC50 on Tubulin and in the data set on KB were 51000 nM and greater than 10000 nM, respectively.

Regarding `CC(=O)O[C@@]12COC1C[C@H](O)[C@@]1(C)C(=O)[C@H](O)C3=C(C)[C@@H](OC(=O)[C@H](O)[C@@H](NC(=O)OC(C)(C)C)c4ccccc4)C[C@@](O)([C@@H](OC(=O)[C@@H]4CCCN4C(=O)CNC(=O)CN)C21)C3(C)C` (some centres undefined), the outcome on Tubulin (Homo sapiens) was inactive. Further, the Activity result in the data set with KB is “Not Active”.

Regarding `CC(=O)O[C@@]12COC1C[C@H](O)[C@@]1(C)C(=O)[C@H](O)C3=C(C)[C@@H](OC(=O)[C@H](O)[C@@H](NC(=O)NCC(=O)N[C@@H](COCc4ccccc4)C(=O)N[C@@H](Cc4ccc(OCc5ccccc5)cc4)C(=O)OCc4ccccc4)c4ccccc4)C[C@@](O)([C@@H](OCc4ccccc4)C21)C3(C)C` (some centres undefined), on Tubulin (Homo sapiens), the result was inactive. Further, the IC50 in the data set with KB turned out to be 90 nM.

Regarding `CC(=O)O[C@@]12COC1C[C@H](O)[C@@]1(C)C(=O)[C@H](O)C3=C(C)[C@@H](OC(=O)[C@H](O)[C@@H](NC(=O)OC(C)(C)C)c4ccccc4)C[C@@](O)([C@@H](OC(=O)CNC(=O)CN)C21)C3(C)C` (some centres undefined), at Tubulin (Homo sapiens), the outcome was inactive. Moreover, the Activity entry with KB was “Not Active”.

Take `CC(=O)O[C@@]12COC1C[C@H](O)[C@@]1(C)C(=O)[C@H](O)C3=C(C)[C@@H](OC(=O)C(O)[C@@H](NC(=O)N[C@H](C(=O)N4CCC[C@H]4C(=O)NCC(=O)NCC(=O)OCc4ccccc4)C(C)C)c4ccccc4)C[C@@](O)([C@@H](OC(=O)c4cccc([N+](=O)[O-])c4)C21)C3(C)C` (some centres undefined): the IC50 on Tubulin is 500 nM; with KB, greater than 10000 nM.

Regarding `CC(=O)O[C@@]12CO[C@@H]1C[C@H](O)[C@@]1(C)C(=O)[C@H](O)C3=C(C)[C@@H](OC(=O)[C@H](O)[C@@H](NC(=O)OC(C)(C)C)c4ccccc4)C[C@@](O)([C@@H](OC(=O)c4ccccc4)[C@H]21)C3(C)C` [DOCETAXEL], the IC50 amounted to 500 nM at Tubulin and 0.1 nM with KB.

For the molecule `CC(=O)O[C@@]12COC1C[C@H](O)[C@@]1(C)C(=O)[C@H](O)C3=C(C)[C@@H]4C[C@@](O)([C@@H](OC(=O)CNC(=O)CNC(=O)[C@@H]5CCCN5C(=O)[C@H](C(C)C)NC(=O)N[C@@H](c5ccccc5)[C@@H](O)C(=O)O4)C21)C3(C)C` (some centres undefined), the Activity result with KB is reported as “Non-toxic”.
